Where a name gives a salt, the structure may show the parent alone.
Key:
Type in all cases: functional, cell-based
HeLa = experiment: Cytotoxicity against human HeLa cells after 48 hrs by MTT assay
How it was run: (§1)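 Cells grown in DMEM with penicillin (100 U/mL), streptomycin (100 μg/mL) and 10% FBS at 37 °C, 5% CO2, and seeded at 5000 cells/well. After 24 h, compounds were added diluted in DMSO and left for 48 h. Medium was then replaced with MTT (1 mg/mL final, serum-free phenol-red-free RPMI) for 4 h. Formazan was dissolved in isopropanol and read at 550 nm (reference 690 nm). IC50 reported.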

PC-3 = experiment: Cytotoxicity against human PC-3 cells after 48 hrs by MTT assay; details: PC-3, 48 h; how it was run: as §1
MCF7 = experiment: Cytotoxicity against human MCF7 cells after 48 hrs by MTT assay; details: MCF7, 48 h; how it was run: as §1
MDA-MB-231 = experiment: Cytotoxicity against human MDA-MB-231 cells after 48 hrs by MTT assay; details: MDA-MB-231, 48 h; how it was run: as §1

**Q.** How did the IC50 (HeLa) turn out when `C=C(CO)[C@@H]1CC[C@H]2[C@]3(CC[C@]4(C)[C@@H]([C@H](C)CC[C@@H](O)C(C)(C)O)CC[C@@]24C)C[C@]13CCC(=O)O` [SECAUBRYTRIOL] was run?
**A.** > 100 µM

**Q.** What about the IC50 (PC-3) of the same compound?
**A.** > 100 µM

**Q.** And the IC50 (MCF7)?
**A.** > 100 µM

**Q.** What about the IC50 (MDA-MB-231) of the same compound?
**A.** > 100 µM

**Q.** `C=C(CO)[C@@H]1CC[C@H]2[C@]3(CC[C@]4(C)[C@@H]([C@H](C)CCC=C(C)C)CC[C@@]24C)C[C@]13CCC(=O)O` [SECAUBRYENOL] was tested. Which IC50 (HeLa) did it give?
**A.** > 100 µM

**Q.** And the IC50 (PC-3)?
**A.** > 100 µM

**Q.** And the IC50 (MCF7)?
**A.** > 100 µM

**Q.** What about the IC50 (MDA-MB-231) of the same compound?
**A.** > 100 µM

**Q.** What does the source list for `C=C1C(=O)O[C@@H]2C[C@@H]3[C@]4(CC[C@]5(C)[C@@H]([C@H](C)CC(=O)C=C(C)C)CC[C@@]35C)C[C@]4(CCC(=O)OC)[C@H]12` [SECAUBRYOLIDE]?
**A.** IC50 (HeLa): 40 µM; IC50 (PC-3): 35 µM; IC50 (MCF7): 52 µM; IC50 (MDA-MB-231): 21 µM

**Q.** `COc1cccc2c1C(=O)c1c(O)c3c(c(O)c1C2=O)C[C@@](O)(C(C)=O)C[C@@H]3O[C@H]1C[C@H](N)[C@H](O)[C@H](C)O1` [DAUNORUBICIN HYDROCHLORIDE] was tested. Which IC50 (HeLa) did it give?
**A.** 0.32 µM

**Q.** What about the IC50 (PC-3) of the same compound?
**A.** 0.44 µM

**Q.** And the IC50 (MCF7)?
**A.** 0.22 µM

**Q.** And the IC50 (MDA-MB-231)?
**A.** 0.25 µM

Reference: ChEMBL document CHEMBL1158125, “seco-Cycloartane triterpenes from Gardenia aubryi” (J Nat Prod, 2006)
